Shown are actives, neighbours in structure and some others; about 4.6% of the full set was active somewhere.
OX1R antag-1: antagonists of human orexin 1 receptor (OX1R); O43613; OX1R-expressing cells, FRET antagonist read-out; inhibition, % at 6.6 µM; 1.8% of 330,000 active; AID 485270; in the data active means inhibition mostly above about 38%, no sharp cut-off; inactive means mostly below about 40%
Target sequence (O43613 whole entry, looked up): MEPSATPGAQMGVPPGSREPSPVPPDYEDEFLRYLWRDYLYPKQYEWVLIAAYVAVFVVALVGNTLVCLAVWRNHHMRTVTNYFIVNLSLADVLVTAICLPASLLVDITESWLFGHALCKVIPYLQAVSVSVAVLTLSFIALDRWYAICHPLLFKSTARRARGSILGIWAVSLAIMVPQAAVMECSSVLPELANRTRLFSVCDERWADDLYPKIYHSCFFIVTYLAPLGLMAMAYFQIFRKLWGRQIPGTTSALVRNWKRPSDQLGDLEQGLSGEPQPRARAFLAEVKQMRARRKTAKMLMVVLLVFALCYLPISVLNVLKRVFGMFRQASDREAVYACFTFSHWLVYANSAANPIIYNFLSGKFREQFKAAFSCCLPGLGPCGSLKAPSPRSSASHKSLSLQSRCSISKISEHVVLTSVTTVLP
CHO parental Ca: counter-screen: ATP calcium response change in parental CHO cells; parental CHO-K1, ATP-induced calcium, Fluo-8 fluorescence; 0.63% of 330,000 active; inhibition, % at 5.6 µM;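 active means inhibition above that plate's mean sample inhibition plus 3 SD, cut at about 26% in these data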
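material = parental CHO cells | also added = ATP as calcium-mobilizing challenge | dosing = single point at 5.6 µM | detection = intracellular calcium via Fluo-8 no-wash fluorescent dye | read-out = % inhibition | benchmarks = low control ATP plus DMSO, high control DMSO only | repeats = one well per compound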
GPR7 antag: antagonists of human GPR7 (neuropeptides B/W receptor 1) | GPR7-expressing cells, fluorescence antagonist assay | inhibition, % at 4.4 µM | 1.1% of 290,000 active | AID 1861; in the data active means inhibition above about 16%, passing the limit was not always enough;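 further: cells stimulated with the agonist NPW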
OX1R antag-2: blocks the human orexin 1 receptor. CHO/OX1R cells, Fluo-8 calcium fluorescence, orexin A. inhibition, % at 5 µM. 0.43% of 330,000 active. AID 434989;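 active means inhibition above its plate's threshold, mean inhibition of all tested compounds on the plate plus 3 SD, cut at about 37% in these data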
TAAR1 ag: human TAAR1 agonism | Q96RJ0 | CHO RD-HGA16 TAAR1, Fluo-8 calcium fluorescence; vehicle wells 0%, saturating PEA agonist 100% | activation, % at 3 µM | 0.99% of 360,000 active | AID 624467;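 active means activation above the mean activation of all test compounds in the run plus 3 SD, cut at about 38% in these data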
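System: CHO-derived RD-HGA16 cells with stable Gα16 and human TAAR1. Times: 17-24 h plating, Fluo-8 75 min 37 °C, 30 min RT. Measured by: calcium-sensitive Fluo-8 signal, excitation 470-495, emission 515-575 nm. Read-out basis: % activation relative to PEA EC100 response. Control set: DMSO and PEA EC100. Repeats: no replicates (n 1).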
TAAR1 antagonist: antagonists of human TAAR1 | Q96RJ0 | CHO RD-HGA16 TAAR1, Fluo-8 calcium fluorescence, antagonist | inhibition, % at 3 µM | 1.5% of 360,000 active;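 active means inhibition above a per-plate cutoff, the mean inhibition of test compounds on that plate plus 3 SD, cut at about 49% in these data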
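Assay system: CHO-derived RD-HGA16 cells stably expressing human TAAR1 plus Gα16. Timing: 140 s kinetic read after compound, 140 s after agonist. Technique: kinetic Fluo-8 calcium fluorescence measurement. Measure: % inhibition of agonist calcium response.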
TAAR1 ag conf: confirmation of human TAAR1 agonists; shares compounds with TAAR1 ag; CHO RD-HGA16 TAAR1, Fluo-8 calcium fluorescence; scaled: DMSO 0%, maximal phenethylamine 100%; activation, % at 3 µM; 82% of 2,400 active;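 active means activation above a cutoff set at the run's mean compound activation plus 3 SD, cut at about 39% in these data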
Ga16 ag counter: nonselective agonism, TAAR1 counter-screen; shares compounds with TAAR1 ag; CHO-Ga16 parental, Fluo-8 calcium fluorescence; normalized to maximal ATP response, DMSO zero; activation, % at 3 µM; 50% of 2,400 active;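 active means activation above the run cutoff, the mean activation over all tested wells plus 3 SD, cut at about 12% in these data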
TAAR1 desens: counter-screen for human TAAR1 agonists: agonists that desensitize TAAR1 | shares compounds with TAAR1 ag | CHO RD-HGA16 hTAAR1, Fluo-8 calcium, beta-PEA response inhibition | inhibition, % at 3 µM | 46% of 2,400 active;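 active means inhibition above the run cutoff, the mean inhibition of all test compounds plus 3 SD, cut at about 49% in these data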;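 further: beta-PEA stimulus applied at its EC80; loss of beta-PEA calcium signal after compound pretreatment read as receptor desensitization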
Ga16 nonsel ant: nonselective Ga16 antagonism, counter-screen. inhibition, % at 3 µM. CHO-Ga16 ATP-induced calcium, Fluo-8 fluorescence. 39% of 2,400 active. shares compounds with TAAR1 ag;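 active means inhibition above the plate's mean compound inhibition plus 3 SD, computed per plate, cut at about 22% in these data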
Numbers stand for hits; – = inactive; · = not tested or not shown.

SMILES	OX1R antag-1	CHO parental Ca	GPR7 antag	OX1R antag-2	TAAR1 ag	TAAR1 antagonist	TAAR1 ag conf	Ga16 ag counter	TAAR1 desens	Ga16 nonsel ant
CCOC(=O)c1ccc(NC(=O)CCNS(=O)(=O)c2cc(Br)cnc2N)cc1	–	–	–	–	–	–	·	·	·	·
Nc1ncnn1Cc1ccccc1	·	·	·	·	–	–	·	·	·	·
CNc1nc(NCCCN2CCCC2=O)c2sccc2n1	·	·	·	·	–	–	·	·	·	·
COc1ccc(C(=O)CCN2CCCC(C)C2)cc1 (stereo not drawn)	–	–	–	–	78.8	–	76.1	–	–	–
COCCOC(=O)c1c(C)n(C)c2ccc(OC(=O)N3CCOCC3)cc12	–	–	–	–	–	–	·	·	·	·
N/C(=N\OC(=O)CCCN1C(=O)c2ccccc2C1=O)c1ccc(Br)cc1	–	–	–	–	–	–	·	·	·	·
Cc1nn(C)c(Cl)c1/C=N/OC(=O)c1ccc(F)cc1	–	–	–	–	88.0	–	–	–	–	–
CN(CCC#N)S(=O)(=O)c1ccc2[nH]cc(C(=O)NCCc3ccccc3)c(=O)c2c1	–	–	–	–	53.8	–	73.4	–	–	–
COc1ccc(OC)c(/C=N/NC(=O)c2cccc3ccccc23)c1	–	–	·	–	–	–	·	·	·	·
CC(C)c1ccc(-c2c(NCCc3ccccc3)c(=O)c2=O)cc1	–	–	–	–	49	–	–	–	–	–
O=C(O)CCc1ccc(-c2cccs2)n1CCc1ccccc1	–	–	–	–	62.4	–	82.9	–	72.6	–
O=S(=O)(NCc1ccccc1)c1cccc2nsnc12	–	–	–	–	–	–	·	·	·	·
CC1(C(=O)NCCCN2CCCC2=O)CCN1CCc1ccccc1 (stereo not drawn)	·	·	·	·	–	–	·	·	·	·
COC(=O)c1ccc(NC(=O)c2cc(-c3ccccn3)nc3ccccc23)cc1	–	–	–	–	–	–	·	·	·	·
CCN1CCN(c2ccc(S(=O)(=O)N3CCOCC3)cc2NC(=O)c2cc(Cl)nc3ccccc23)CC1	–	–	·	–	–	–	·	·	·	·
O[C@@H](c1cc(C(F)(F)F)nc2c(C(F)(F)F)cccc12)[C@H]1CCCCN1	–	–	·	–	45	–	51	24	–	37
CCN(CC(=O)Nc1c(Cl)cccc1Cl)C(=O)C1CCN(c2ncnc3sc(C)c(C)c23)CC1	·	·	·	·	–	–	·	·	·	·
O=C(Nc1ccccc1C(=O)NCCc1ccccc1)c1ccco1	–	–	–	–	60	–	69	–	60	24
COc1cccc(C(=O)Oc2cc(N)n(S(=O)(=O)c3ccc(C)cc3)n2)c1OC	–	–	–	–	64	–	50	14	–	–
O=C(Cn1sc2ccccc2c1=O)Nc1ccc(Cl)cc1	·	·	·	·	55	–	55	30	–	29
COc1cccc(-c2c(C(=O)N/N=C/c3ccco3)nnn2-c2nonc2N)c1	–	–	–	–	78.0	–	96.6	51.8	–	–
Cc1nc(NCCc2ccccc2)c2nnn(Cc3ccccc3Cl)c2n1	–	–	–	–	86.2	79.5	91.4	–	85.3	–
CCc1ccc(NC(=O)CSc2nc(=O)n(CCCN(C)C)c3c2CCC3)cc1	–	–	·	–	–	–	·	·	·	·
